Assay results as given in PMC2859510 (The Journal of Biological Chemistry, 2010).
“Also recorded” adds a separate entry of the source. Where no end group is shown, it is not given here.

Tests used:
[1] = target: GST-NEMO-(2–200) (UniProt Q9Y6K9); test: AlphaScreen or HTRF
[2] = test system: unstimulated PBMC; test: Basal TNF-α and IL-6 production in PBMC; assay type: cell-based, human; settings: pretreated 2 h, vehicle 18 h, IKK-2 11-mer
Method in brief: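 Human PBMC from heparinized healthy-donor blood were isolated by Ficoll, plated at 2.5 × 10^5 cells/well in DMEM with 5% endotoxin-free FBS and penicillin/streptomycin. Cells were pretreated 2 h with increasing test compound concentrations, then given vehicle for 18 h (1% DMSO final). TNF-α and IL-6 were measured by MSD; cytotoxicity by Alamar Blue. Expressed as % of untreated cells; mean ± S.D., ≥3 determinations.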

[3] = target: GST-NEMO-(2–200) and IKK-2-FLAG (Homo sapiens, UniProt Q9Y6K9); test: Alphascreen binding assay, recombinant NEMO and IKK-2; settings: pH 7.4, read-out: inhibition of NEMO-IKK-2 interaction at 100 μM, Alphascreen
Method in brief: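 GST-NEMO-(2–200) (2 nM) and C-terminal FLAG-tagged full-length IKK-2 (2 nM) were incubated 30 min at room temperature in buffer containing 50 mM HEPES pH 7.4, 0.01% BSA, 0.0005% Tween 20 and 1 mM DTT. Unlabeled competitor peptides were titrated in for 30 min. Glutathione donor and anti-FLAG acceptor beads were added, overnight at room temperature, then Alphascreen read. Mean ± S.E. of four independent experiments.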

[4] = test system: NF-κB reporter gene; settings: cited from earlier work
[5] = test system: NF-κB reporter gene; settings: proinflammatory stimuli (TNF-α); cited from earlier work
[6] = test system: IKK-2 (Ser^181); IκBα; assay type: cell-based, patients with rheumatoid arthritis; settings: RASF, peptide 1 h before 1 ng/ml IL-1β 10 min; IKK-2 11-mer
Method in brief: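 Rheumatoid arthritis synovial fibroblasts were exposed to peptide for 1 h, then to 1 ng/ml IL-1β for 10 min. The same lysates also served the kinase assay. Proteins were separated by SDS-PAGE and transferred to PVDF. Membranes were probed 2 h at 25 °C with anti-phospho-IKK-1(Ser180)/IKK-2(Ser181) or anti-IκBα, then with secondary Ab for 1 h. Bands were read by infrared imaging.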

[7] = test system: NEMO-IKK-2 interactions; test: In situ proximity ligation assay, NEMO-IKK-2 interactions in RASF; assay type: cell-based, patients with rheumatoid arthritis; settings: data not shown
Method in brief: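 RASF on culture slides (2.5 × 10^4 cells/well, DMEM 10% FBS, overnight 37 °C) were moved to serum-free DMEM with 1% DMSO or test compound for 30 min. Cells were fixed (4% paraformaldehyde), permeabilized (0.1% Triton X-100), and blocked. They were then incubated overnight at 4 °C with anti-NEMO plus anti-IKK-2 Abs, then with oligonucleotide-linked probes (1 h, 37 °C), followed by ligation and amplification. Counterstained with Hoechst and imaged at ×20; signals/cell averaged per image.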

[8] = test system: IL-1β-stimulated RASF; test: IL-1β-induced IL-6 production in RASF; assay type: cell-based, patients with rheumatoid arthritis; settings: pretreated 2 h, 1 ng/ml IL-1β 18 h, 1% serum, IKK-2 11-mer
Method in brief: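 Fibroblasts were grown in high-glucose DMEM with 15% defined bovine serum and 50 μg/ml gentamicin. They were seeded at 1.5 × 10^4 cells/well, attached overnight, then moved to DMEM with 1% serum. Cells got rising peptide doses for 2 h, then 1 ng/ml IL-1β for 18 h. Secreted IL-6 was read by MSD, IC50 fitted, and viability checked by Alamar Blue. Data are % of stimulated cells, mean ± S.D. of ≥3 determinations.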

[9] = test system: IRAK-1, TAK-1, IκBα, p65; test: NF-κB signaling intermediates in IL-1β-stimulated RASF; assay type: cell-based, patients with rheumatoid arthritis; settings: then 1 ng/ml IL-1β 10 min; for IRAK-1 fate (disappearance of band) / TAK-1 phosphorylation: 30 min
Method in brief: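 Fibroblasts were given peptide for 30 min, then 1 ng/ml IL-1β for 10 min at 37 °C. Lysis used Tris pH 7.6 / NaCl / 0.5% NP-40 buffer with protease and phosphatase inhibitors, with protein measured by Bradford. Blots were run by SDS-PAGE and PVDF transfer, with primary Abs 2 h at 25 °C (anti-IRAK-1, anti-phospho-TAK-1, anti-p65) and secondary Ab 1 h. Tubulin served as loading control.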

[10] = test system: NEMO-IKK-2 complex; test: Immunoprecipitation of the IKK complex with anti-NEMO from RASF; assay type: cell-based, patients with rheumatoid arthritis; settings: 150 μM WT or mutant peptide, 30 min, then 1 ng/ml IL-1β 10 min; IKK-2 11-mer
Method in brief: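 Fibroblasts were given 150 μM WT or mutant peptide for 30 min, then 1 ng/ml IL-1β for 10 min at 37 °C. Cells were lysed in 20 mM Tris pH 7.6, 150 mM NaCl, 0.5% NP-40, PMSF, protease and phosphatase inhibitors. From 50 μg lysate, the complex was pulled down with anti-NEMO mAb for 1 h, then Protein A beads for 1 h. Precipitates and inputs were blotted under reducing SDS-PAGE and read by infrared imaging. Runs were repeated 2–4 times.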

[11] = test system: unstimulated RASF; test: Basal IL-6 production in RASF; assay type: cell-based, patients with rheumatoid arthritis; settings: pretreated 2 h, vehicle 18 h, IKK-2 11-mer
Method in brief: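 Commercial RASF were seeded at 1.5 × 10^4 cells/well in high-glucose DMEM with 15% defined bovine serum and 50 μg/ml gentamicin, attached overnight, then switched to DMEM with 1% serum. Cells were pretreated 2 h with increasing test compound concentrations, then given vehicle for 18 h. Secreted IL-6 was measured by MSD; cytotoxicity by Alamar Blue. Expressed as % of untreated cells; mean ± S.D., ≥3 determinations.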

[12] = test system: bovine nasal cartilage explant cultures; assay type: cell-based; settings: data not shown
[13] = test system: LPS-stimulated PBMC; test: LPS-induced TNF-α and IL-6 production in PBMC; assay type: cell-based, human; settings: pretreated 2 h, 10 ng/ml LPS 18 h, IKK-2 11-mer, Fig. 1A/data not shown
Method in brief: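 PBMC were Ficoll-isolated from heparinized healthy-donor blood and kept in DMEM with 5% endotoxin-free FBS and pen/strep. They were plated at 2.5 × 10^5 cells/well and given rising peptide doses for 2 h. Then 10 ng/ml LPS or vehicle was added for 18 h, at 1% DMSO final. TNF-α and IL-6 were read by MSD, IC50 fitted, and viability checked by Alamar Blue. Data are % of LPS-stimulated cells, mean ± S.D.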

[14] = target: NEMO-(2-200) (UniProt Q9Y6K9); test: fluorescence polarisation
[15] = target: GST-NEMO-(2–200) and biotinylated IKK-1/2 chimeric 44-mer peptide (Homo sapiens, UniProt Q9Y6K9); test: Time-resolved FRET binding assay
[16] = test system: IKK complex; test: Native PAGE / Western blot: release of IKK-2 from an IKK complex in RASF; assay type: cell-based, patients with rheumatoid arthritis; settings: 30 min peptide, then IL-1β 10 min, IKK-2 11-mer

GST-NEMO-(2–200), sequence (Q9Y6K9 2-200): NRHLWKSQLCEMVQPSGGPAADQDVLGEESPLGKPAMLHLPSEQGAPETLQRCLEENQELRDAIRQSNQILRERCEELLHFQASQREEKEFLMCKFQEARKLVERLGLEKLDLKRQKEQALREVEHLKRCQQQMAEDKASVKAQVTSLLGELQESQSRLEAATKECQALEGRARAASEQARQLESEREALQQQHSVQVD
NEMO-(2-200), sequence (Q9Y6K9 2-200): as above
GST-NEMO-(2–200) and IKK-2-FLAG, sequence (Q9Y6K9 2-200): as above
GST-NEMO-(2–200) and biotinylated IKK-1/2 chimeric 44-mer peptide, sequence (Q9Y6K9 2-200, change not shown): as the sequence (Q9Y6K9 2-200) above

Row | Substance | IC50 [1] [nM] | basal cytokine production (TNF-α and IL-6), PBMC [2] | IKK-2 phosphorylation at Ser^181 [6] | IκBα degradation [6] | IRAK-1 fate (disappearance of band) [9] | TAK-1 phosphorylation [9] | IκBα degradation (30 min pretreatment) [9] | basal IL-6 production, RASF [11] | cytokine-induced release of glycosaminoglycans [12] | further results
1 | Antennapedia homeodomain-conjugated IKK-2 11-mer NBD peptide (WT) | > 100000 | – | – | – | – | – | – | – | – | percent inhibition at 100 μM [1]: 40%
2 | DRQIKIWFQNRRMKWKKTALDWSWLQTE [WT NBD peptides] | – | neither WT nor mutant NBD peptides had an inhibitory effect; also recorded: slight increase in basal cytokine production | inhibited | inhibited | no effect | no effect | inhibited IκBα degradation in a concentration-dependent manner | neither WT nor mutant NBD peptides had an inhibitory effect; also recorded: slight increase in basal cytokine production | inhibited | inhibition at 100 µM [3]: 40%; NF-κB reporter gene activity, basal [4]: did not inhibit basal reporter gene activity; NF-κB reporter gene activity, stimulated [5]: inhibited NF-κB reporter gene activity; NEMO-IKK-2 interactions (PLA), unstimulated [7]: inhibited NEMO-IKK-2 interactions in unstimulated cells; IL-1β-induced IL-6 production [8]: completely blocked; relative concentration of IKK-2 in the immunoprecipitated complex [10]: no significant effect; LPS-induced production of IL-6 [13]: completely blocked
3 | IKK-2 45-mer mutant (W739A and W741A) (peptide) | > 1000 | – | – | – | – | – | – | – | – | IC50 [14]: > 1000 nM
4 | PAKKSEELVAEAHNLCTLLENAIQDTVREQDQSFTALDWSWLQTE [IKK-2 45-mer] | – | – | – | – | – | – | – | – | – | IC50 [15]: 1 to 7 nM
5 | TALDASALQTE [mutant NBD peptides] | – | neither WT nor mutant NBD peptides had an inhibitory effect | WT but not mutant NBD peptides inhibited | WT but not mutant NBD peptides inhibited | failed | failed | failed to protect IκBα from degradation | neither WT nor mutant NBD peptides had an inhibitory effect | WT but not mutant NBD peptides inhibited | release of IKK-2 from IKK complex, IL-1β-treated [16]: WT but not mutant NBD peptides led to the appearance of an IKK-2 band distinct from the complex; also recorded: WT but not mutant NBD peptides resulted in the release of IKK-2
